Experimental data published in ChEMBL document CHEMBL3526139, “Clinical pharmacokinetics, metabolism, and drug-drug interaction of carfilzomib” (Drug Metab Dispos, 2013).

Columns and labels:
CYP3A [1] = molecular target: T1, CYP3A (Homo sapiens, UniProt P08684+P20815+P24462+Q9HB55); assay: Inhibition of CYP3A in human liver microsomes assessed as substrate metabolite formation using midazolam as substrate measured after 5 mins by LC-MS/MS analysis; format: ADME; conditions: probe midazolam
Method in brief: (§1)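 Pooled HLM from 16 donors were incubated at 37°C in duplicate with carfilzomib 0.01–10 µM and probe substrate at about its Km. Substrates were phenacetin, amodiaquine, diclofenac, S-mephenytoin, dextromethorphan, testosterone and midazolam. Protein was 0.1 mg/mL, or 0.05 mg/mL with midazolam. Reactions ran 5 min without preincubation, then were quenched with acetonitrile. Metabolites were measured by LC-MS/MS relative to 0.5% acetonitrile controls.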

[2] = Plasma clearance in human patient with relapsed solid tumor at 20 mg/m'2, iv administered over 2 to 10 mins on days 1, 2, 8, 9, 15 and 16 of 28-day cycle measured on day 1 of cycle 1 by LC-MS/MS analysis; format: ADME, organism-based
Method in brief: (§2)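 Patients with relapsed solid tumors (n=3) received carfilzomib IV at 20 mg/m2. Plasma was sampled on Days 1 and 16 of Cycle 1 before dosing, at end of administration, and at 5, 15, 30 min and 1, 2, 4 h after. Samples underwent solid phase extraction and LC-MS/MS with d10-carfilzomib internal standard over 0.100–200 ng/mL. Parameters were derived noncompartmentally (constant IV infusion model) from actual elapsed time from infusion start.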

[3] = Half life in human patient with relapsed solid tumor at 20 mg/m'2, iv administered on days 1, 2, 8, 9, 15 and 16 of 28-day cycle over 2 to 10 mins measured on day 16 of cycle 1 by LC-MS/MS analysis; format: ADME, organism-based; conditions: in vivo; method in brief: as §2
Cytochrome P450 1A2 [4] = molecular target: T2, Cytochrome P450 1A2 (Homo sapiens, UniProt P05177); assay: Inhibition of CYP1A2 in human liver microsomes using phenacetin as substrate after 5 mins by LC-MS/MS analysis; format: ADME; method in brief: as §1
T2 sequence (P05177 whole entry): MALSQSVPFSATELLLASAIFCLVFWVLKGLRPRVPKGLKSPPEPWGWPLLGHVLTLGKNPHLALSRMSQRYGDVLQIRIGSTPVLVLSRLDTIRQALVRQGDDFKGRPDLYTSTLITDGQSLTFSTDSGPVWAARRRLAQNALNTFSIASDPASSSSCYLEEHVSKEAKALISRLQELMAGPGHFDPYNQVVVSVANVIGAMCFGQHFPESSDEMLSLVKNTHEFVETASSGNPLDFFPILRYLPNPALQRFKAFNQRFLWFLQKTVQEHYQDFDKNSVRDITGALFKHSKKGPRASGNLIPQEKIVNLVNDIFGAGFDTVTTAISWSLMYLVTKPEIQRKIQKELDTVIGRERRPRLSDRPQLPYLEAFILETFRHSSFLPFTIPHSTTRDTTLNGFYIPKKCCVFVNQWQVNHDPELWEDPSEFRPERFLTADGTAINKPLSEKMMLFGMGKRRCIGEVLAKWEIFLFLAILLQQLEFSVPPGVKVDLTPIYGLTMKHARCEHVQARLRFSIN

Cytochrome P450 2C19 = Cytochrome P450 2C19 (Homo sapiens, UniProt P33261); assay: Inhibition of CYP2C19 in human liver microsomes using S-mephenytoin as substrate after 5 mins by LC-MS/MS analysis; format: ADME; method in brief: as §1
Chain of Cytochrome P450 2C19 (P33261 whole entry): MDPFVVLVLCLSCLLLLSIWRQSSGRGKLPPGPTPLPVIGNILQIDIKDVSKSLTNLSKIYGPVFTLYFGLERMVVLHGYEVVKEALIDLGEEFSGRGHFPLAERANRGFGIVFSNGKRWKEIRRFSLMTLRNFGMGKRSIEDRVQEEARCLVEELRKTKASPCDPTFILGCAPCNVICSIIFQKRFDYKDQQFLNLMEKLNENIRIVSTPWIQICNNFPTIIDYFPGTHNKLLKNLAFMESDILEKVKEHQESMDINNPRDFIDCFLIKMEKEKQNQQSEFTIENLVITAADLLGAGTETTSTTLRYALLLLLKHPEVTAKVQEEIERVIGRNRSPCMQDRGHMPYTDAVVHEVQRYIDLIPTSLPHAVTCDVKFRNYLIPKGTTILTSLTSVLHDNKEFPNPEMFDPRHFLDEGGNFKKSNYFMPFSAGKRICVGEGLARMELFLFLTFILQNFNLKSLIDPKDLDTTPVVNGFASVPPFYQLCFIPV

[5] = Drug metabolism in pooled human hepatocytes assessed as disapperance rate at 1 uM by LC-MS/MS analysis; format: ADME, cell-based, Hepatocyte
Method in brief: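 Pooled human hepatocytes in suspension (~0.5 x 10^6 viable cells/mL) were incubated with 1 µM carfilzomib at 37°C under 5% CO2, with or without isoform-selective CYP chemical inhibitors. Reactions were quenched with acetonitrile at 0, 15, 30, 60 and 120 min. Carfilzomib was quantified by non-validated LC-MS/MS after protein precipitation.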

Plasma [6] = assay: Drug metabolism in plasma of iv dosed human patient with relapsed and refractory hematological malignancies assessed as morpholino-hPhe-Leu-Phe-Leu-diol metabolite formation administered on days 1, 2, 8, 9, 15 and 16 of 28-day cycle over 2 to 10 mins by LC-MS/MS analysis; format: ADME, organism-based; conditions: in vivo
Plasma [7] = assay: Drug metabolism in plasma of iv dosed human patient with relapsed and refractory hematological malignancies assessed as morpholino-hPhe-Leu metabolite formation administered on days 1, 2, 8, 9, 15 and 16 of 28-day cycle over 2 to 10 mins by LC-MS/MS analysis; format: ADME, organism-based; conditions: in vivo
CYP3A [8] = assay: Decrease in CYP3A gene expression in human hepatocytes at 2.5 uM after 3 days by qPCR analysis; format: ADME, cell-based, Hepatocyte
Method in brief: (§3)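 Hepatocytes were treated 3 days with carfilzomib (0.1–2.5 µM) or 0.08% DMSO, renewed daily. CYP3A mRNA was measured in 3 donors and CYP1A2 mRNA in one additional donor, both by qPCR. Values are triplicate means relative to DMSO.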

CYP1A2 = assay: Decrease in CYP1A2 gene expression in human hepatocytes at 2.5 uM after 3 days by qPCR analysis; format: ADME, cell-based, Hepatocyte; method in brief: as §3
Cytochrome P450 2D6 = Cytochrome P450 2D6 (Homo sapiens, UniProt P10635); assay: Inhibition of CYP2D6 in human liver microsomes using dextromethorphan as substrate after 5 mins by LC-MS/MS analysis; format: ADME; method in brief: as §1
Chain of Cytochrome P450 2D6 (P10635 whole entry): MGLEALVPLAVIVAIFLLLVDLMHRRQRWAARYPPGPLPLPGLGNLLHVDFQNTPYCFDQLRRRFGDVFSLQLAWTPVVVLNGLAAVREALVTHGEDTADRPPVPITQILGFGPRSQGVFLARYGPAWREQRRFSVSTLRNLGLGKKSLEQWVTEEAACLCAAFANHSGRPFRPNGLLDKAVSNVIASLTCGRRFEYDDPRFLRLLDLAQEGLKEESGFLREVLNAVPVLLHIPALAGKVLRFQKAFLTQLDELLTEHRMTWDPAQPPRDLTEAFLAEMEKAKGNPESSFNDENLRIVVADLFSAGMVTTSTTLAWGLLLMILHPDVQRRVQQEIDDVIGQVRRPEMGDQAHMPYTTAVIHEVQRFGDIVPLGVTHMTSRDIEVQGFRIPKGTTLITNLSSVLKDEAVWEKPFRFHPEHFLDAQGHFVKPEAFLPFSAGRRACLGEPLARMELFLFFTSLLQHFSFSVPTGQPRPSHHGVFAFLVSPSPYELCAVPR

CYP3A [9] = molecular target: T1, CYP3A; assay: Time-dependent inhibition of CYP3A in human liver microsomes assessed as testosterone 6-hydroxylation using testosterone as substrate by LC-MS/MS analysis; format: ADME; conditions: probe testosterone (6-hydroxylation)
Method in brief: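 Pooled HLM (16 donors, mixed sex), 37°C, duplicate. IC50: carfilzomib 0.01–10 µM preincubated 30 min, then testosterone near Km (100 µM) at 0.1 mg/mL protein, 5 min, LC-MS/MS, relative to 0.5% acetonitrile control. KI/kinact: 0–8 µM preincubated 0–30 min with 2.5 mg/mL HLM plus NADPH-generating system, diluted 25-fold, testosterone 200 µM for 5 min.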

Cytochrome P450 3A4 = Cytochrome P450 3A4 (Homo sapiens, UniProt P08684); assay: Decrease in CYP3A4 activity in human hepatocytes assessed as 6-betahydroxytestosterone formation using testosterone as substrate at 2.5 uM incubated for 3 days prior to substrate challenge for 30 mins by LC-MS/MS analysis; format: ADME, cell-based, Hepatocyte; conditions: 0.5 h
Chain of Cytochrome P450 3A4 (P08684 whole entry): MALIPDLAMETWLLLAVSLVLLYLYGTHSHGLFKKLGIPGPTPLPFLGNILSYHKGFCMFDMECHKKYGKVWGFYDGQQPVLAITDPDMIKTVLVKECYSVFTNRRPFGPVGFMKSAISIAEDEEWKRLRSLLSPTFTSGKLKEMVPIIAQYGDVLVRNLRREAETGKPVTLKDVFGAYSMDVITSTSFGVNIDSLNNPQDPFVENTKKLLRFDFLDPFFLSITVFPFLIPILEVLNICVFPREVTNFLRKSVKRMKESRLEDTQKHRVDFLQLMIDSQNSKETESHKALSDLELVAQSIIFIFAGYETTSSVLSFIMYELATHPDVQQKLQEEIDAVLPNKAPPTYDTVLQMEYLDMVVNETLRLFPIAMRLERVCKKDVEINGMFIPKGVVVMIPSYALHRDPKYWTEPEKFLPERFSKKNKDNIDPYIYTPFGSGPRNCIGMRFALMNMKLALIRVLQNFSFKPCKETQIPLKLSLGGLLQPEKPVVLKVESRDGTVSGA
Method in brief: (§4)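 Hepatocytes from 3 donors were plated on collagen I and cultured 2 days, then treated 3 days with carfilzomib (0.1–2.5 µM), 0.08% DMSO, rifampicin 20 µM or β-naphthoflavone 20 µM, renewed daily. Cells were then incubated in serum-free medium in triplicate with testosterone 200 µM (CYP3A, 30 min, 6β-hydroxytestosterone) or phenacetin 100 µM (CYP1A2, 60 min, acetaminophenol). Products were measured by LC-MS/MS and expressed relative to DMSO.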

Cytochrome P450 1A2 [10] = molecular target: T2, Cytochrome P450 1A2; assay: Decrease in CYP1A2 activity in human hepatocytes assessed as acetaminophenol formation using phenacetin as substrate at 2.5 uM incubated for 3 days prior to substrate challenge for 60 mins by LC-MS/MS analysis; format: ADME, cell-based, Hepatocyte; conditions: 1 h; method in brief: as §4
Hepatocyte = assay: Cytotoxicity against human hepatocytes assessed as cell viability by MTT assay; format: cell-based
Method in brief: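 MTT viability assay in cultured human hepatocytes from 3 donors after 3 days of carfilzomib exposure (0.1, 0.5, 2.5 µM) with daily medium and compound renewal. Solvent control was 0.08% DMSO.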

Cytochrome P450 2C9 = Cytochrome P450 2C9 (Homo sapiens, UniProt P11712); assay: Drug metabolism in pooled human hepatocytes assessed as disapperance rate at 1 uM by LC-MS/MS analysis in presence of 10 uM CYP2C9 inhibitor sulfaphenazole
Chain of Cytochrome P450 2C9 (P11712 whole entry, looked up): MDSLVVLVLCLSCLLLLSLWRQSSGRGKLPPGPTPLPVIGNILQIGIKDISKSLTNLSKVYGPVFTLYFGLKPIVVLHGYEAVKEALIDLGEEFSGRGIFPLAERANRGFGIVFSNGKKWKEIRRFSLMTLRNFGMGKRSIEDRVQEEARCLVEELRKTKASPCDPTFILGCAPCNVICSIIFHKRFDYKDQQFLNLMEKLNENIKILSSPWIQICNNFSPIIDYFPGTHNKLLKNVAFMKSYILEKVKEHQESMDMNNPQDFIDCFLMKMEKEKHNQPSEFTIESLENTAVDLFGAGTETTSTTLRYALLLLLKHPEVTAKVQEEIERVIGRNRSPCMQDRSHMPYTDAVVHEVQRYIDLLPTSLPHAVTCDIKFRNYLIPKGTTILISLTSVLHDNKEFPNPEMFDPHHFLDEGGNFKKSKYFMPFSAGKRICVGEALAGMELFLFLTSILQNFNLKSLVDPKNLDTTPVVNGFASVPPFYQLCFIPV

CC(C)C[C@H](NC(=O)[C@H](CCc1ccccc1)NC(=O)CN1CCOCC1)C(=O)N[C@@H](Cc1ccccc1)C(=O)N[C@@H](CC(C)C)C(=O)[C@@]1(C)CO1 [CARFILZOMIB]
IC50 at 5 min (CYP3A [1]): 1.7 µM
clearance [2]: 2430 mL/min
half-life [3]: 1.1 h
IC50 (Cytochrome P450 1A2 [4]): > 10 µM
IC50 (Cytochrome P450 2C19): > 10 µM
Drug metabolism [5]: 0.015 min⁻¹
Drug metabolism (Plasma [6]): metabolite_detected
Drug metabolism (Plasma [7]): metabolite_detected
inhibition at 72 h, 2.5 µM (CYP3A [8]): > 95%
inhibition at 72 h, 2.5 µM (CYP1A2): 40%
IC50 (Cytochrome P450 2D6): > 10 µM
Ki (CYP3A [9]): 11 µM
kinact (CYP3A [9]): 0.00167 s⁻¹
inhibition (INH) (Cytochrome P450 3A4): 45%
inhibition (INH) (Cytochrome P450 1A2 [10]): Dose-dependent effect
Activity (Hepatocyte): Non-toxic
Drug metabolism (Cytochrome P450 2C9): 0.0073 min⁻¹
